Columns and labels:
Integrin alpha-4/beta-1 [1] = target: T1, Integrin alpha-4/beta-1 (Homo sapiens, UniProt P05556+P13612); test: Inhibition of CS-1 fragment binding to Very late antigen 4 (VLA-4) expressed in Ramos cells; assay type: cell-based
Integrin alpha-4/beta-1 [2] = target: T1, Integrin alpha-4/beta-1; test: Inhibition of CS-1 fragment binding to Very late antigen 4 expressed in Ramos cells in 10% fetal bovine serum(FBS); assay type: cell-based
Mus musculus [3] = test: Inhibition of eosinophil infiltration in the murine asthma model tested in vivo by po administration at a dose of 10 mg/kg (peroral); assay type: functional
Summary of the method: (§1)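 Mice were ovalbumin-sensitized and challenged. Twenty-four hours after the final OVA challenge, they were exsanguinated and the right lung lavaged (0.4 mL saline ×3). Total BAL cells were counted, then the pelleted cells were smeared, stained with Discombe's fluid (eosin/acetone) and counterstained with 0.07% methylene blue for eosinophil counts. Inhibition is expressed relative to OVA-challenged animals.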

[4] = Oral bioavailability in cynomolgus monkey; assay type: ADME, organism-based, Macaca fascicularis; settings: in vivo
Mus musculus [5] = test: Inhibition of eosinophil infiltration in the murine asthma model tested in vivo by po administration at a dose of 25 mg/kg (peroral); assay type: functional; summary of the method: as §1
[6] = Cmax in cynomolgus monkey by iv administration; assay type: ADME, organism-based; set-up: route intravenous; settings: cercopithecidae, in vivo
Mus musculus [7] = test: Reduction in eosinophil count in murine asthma model tested in vivo by at a dose of 10 mg/kg (intravenous); assay type: functional; summary of the method: as §1
[8] = Plasma clearance in cynomolgus monkey; assay type: ADME, organism-based; settings: cercopithecidae
Mus musculus [9] = test: Inhibition of eosinophil infiltration in the murine asthma model tested in vivo at a dose of 10 mg/kg (intravenous); assay type: functional; settings: route intranasal, in the assay text read “intranasal” for “intravenous”; summary of the method: as §1
[10] = Pharmacokinetic property(Vdss) in cynomolgus monkey; assay type: ADME, organism-based; settings: cercopithecidae, in vivo; read-out: Vdss
[11] = Half-life period in cynomolgus monkey; assay type: ADME; settings: cercopithecidae, in vivo
[12] = Cmax in cynomolgus monkey by po administration; assay type: ADME, organism-based; set-up: route oral; settings: cercopithecidae, in vivo
Mus musculus [13] = test: Reduction in eosinophil count in murine asthma model tested in vivo by po administration at a dose of 10 mg/kg (peroral); assay type: functional; summary of the method: as §1
Mus musculus [14] = test: Inhibition of eosinophil infiltration in the murine asthma model tested in vivo at a dose of 5 mg/kg (intravenous); assay type: functional; summary of the method: as §1
Mus musculus [15] = test: Reduction in eosinophil count in murine asthma model tested in vivo by po administration at a dose of 25 mg/kg (peroral); assay type: functional; summary of the method: as §1
Mus musculus [16] = test: Eosinophil count in murine asthma model tested in vivo at a dose of 5 mg/kg (intravenous)

T1 sequence (P05556 whole entry, the tested form may be a part): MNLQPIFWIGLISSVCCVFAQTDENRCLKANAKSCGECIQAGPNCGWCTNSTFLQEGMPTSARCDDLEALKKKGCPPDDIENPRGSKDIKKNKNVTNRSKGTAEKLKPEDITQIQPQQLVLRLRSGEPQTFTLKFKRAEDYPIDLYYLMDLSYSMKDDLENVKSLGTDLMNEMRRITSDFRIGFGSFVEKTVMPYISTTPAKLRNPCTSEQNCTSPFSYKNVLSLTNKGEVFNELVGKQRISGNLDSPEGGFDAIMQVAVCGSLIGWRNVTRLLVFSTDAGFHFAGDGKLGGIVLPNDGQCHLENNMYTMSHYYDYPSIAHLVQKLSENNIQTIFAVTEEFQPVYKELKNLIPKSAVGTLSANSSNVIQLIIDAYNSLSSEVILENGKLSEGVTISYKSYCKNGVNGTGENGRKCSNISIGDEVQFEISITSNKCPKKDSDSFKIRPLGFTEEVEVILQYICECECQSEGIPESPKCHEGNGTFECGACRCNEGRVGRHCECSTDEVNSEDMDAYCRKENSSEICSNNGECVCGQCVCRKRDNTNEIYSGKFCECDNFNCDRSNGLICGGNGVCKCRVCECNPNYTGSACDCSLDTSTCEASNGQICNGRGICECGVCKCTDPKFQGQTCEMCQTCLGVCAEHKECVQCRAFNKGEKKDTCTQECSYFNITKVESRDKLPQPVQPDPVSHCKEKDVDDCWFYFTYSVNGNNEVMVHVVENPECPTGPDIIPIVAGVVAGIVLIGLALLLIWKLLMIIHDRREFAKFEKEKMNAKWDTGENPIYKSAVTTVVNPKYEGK
T1 sequence (P13612 whole entry, the tested form may be a part): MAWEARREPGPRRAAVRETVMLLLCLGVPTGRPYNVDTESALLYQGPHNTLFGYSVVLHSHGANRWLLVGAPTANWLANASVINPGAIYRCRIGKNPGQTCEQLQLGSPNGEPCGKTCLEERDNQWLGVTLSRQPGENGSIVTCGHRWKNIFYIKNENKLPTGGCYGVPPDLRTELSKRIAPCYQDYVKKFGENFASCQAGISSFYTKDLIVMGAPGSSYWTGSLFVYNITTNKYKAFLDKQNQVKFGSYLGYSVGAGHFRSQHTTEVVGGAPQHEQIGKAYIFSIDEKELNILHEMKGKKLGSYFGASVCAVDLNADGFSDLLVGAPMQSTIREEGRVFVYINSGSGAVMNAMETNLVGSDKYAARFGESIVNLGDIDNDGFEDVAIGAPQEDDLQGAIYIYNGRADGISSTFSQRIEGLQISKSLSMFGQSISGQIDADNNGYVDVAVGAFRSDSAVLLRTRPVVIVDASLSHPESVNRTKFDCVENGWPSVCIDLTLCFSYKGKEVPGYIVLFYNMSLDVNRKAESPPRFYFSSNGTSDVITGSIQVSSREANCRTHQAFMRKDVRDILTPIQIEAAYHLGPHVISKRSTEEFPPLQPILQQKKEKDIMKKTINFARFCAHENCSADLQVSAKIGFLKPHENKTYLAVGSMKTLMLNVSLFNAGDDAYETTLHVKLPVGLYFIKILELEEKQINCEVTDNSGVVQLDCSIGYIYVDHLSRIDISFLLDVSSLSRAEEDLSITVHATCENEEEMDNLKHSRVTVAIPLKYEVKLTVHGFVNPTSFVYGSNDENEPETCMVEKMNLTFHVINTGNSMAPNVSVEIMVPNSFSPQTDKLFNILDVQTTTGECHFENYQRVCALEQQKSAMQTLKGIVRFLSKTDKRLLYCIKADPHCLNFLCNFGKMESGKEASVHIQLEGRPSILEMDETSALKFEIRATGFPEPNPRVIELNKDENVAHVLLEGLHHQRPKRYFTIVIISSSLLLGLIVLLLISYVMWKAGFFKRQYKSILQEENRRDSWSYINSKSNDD

Structure (SMILES) | IC50 (Integrin alpha-4/beta-1 [1]) [nM] | IC50 (Integrin alpha-4/beta-1 [2]) [nM] | also measured
O=C(O)CC[C@H](NS(=O)(=O)c1ccc2ccccc2c1)C(=O)N[C@@H](Cc1ccccc1)C(=O)O | 180 |  | 
O=C(O)CN(CC(=O)N[C@@H](Cc1ccc(OCc2c(Cl)cccc2Cl)cc1)C(=O)O)S(=O)(=O)c1ccc(F)cc1 | 0.7 | 10 | 
CN([C@@H](CC(=O)O)C(=O)N[C@@H](Cc1ccc(OCc2c(Cl)cccc2Cl)cc1)C(=O)O)S(=O)(=O)c1ccccc1 | 2 |  | 
O=C(O)CN(CC(=O)N[C@@H](Cc1ccc(OCc2c(Cl)cccc2Cl)cc1)C(=O)O)S(=O)(=O)c1ccccn1 | 1.5 | 10 | 
CN([C@@H](CCC(=O)O)C(=O)N[C@@H](Cc1ccc(OCc2c(Cl)cccc2Cl)cc1)C(=O)O)S(=O)(=O)c1ccc2ccccc2c1 | 1 |  | 
CN([C@@H](CCC(=O)O)C(=O)N[C@@H](Cc1ccc(OCc2c(Cl)cccc2Cl)cc1)C(=O)O)S(=O)(=O)c1ccccc1 | 0.1 | 2 | 
O=C(O)CN(CC(=O)N[C@@H](Cc1ccc(OCc2c(Cl)cccc2Cl)cc1)C(=O)O)S(=O)(=O)c1ccccc1 | 0.6 | 8 | EOS inhibition (Mus musculus [3]): 69%; bioavailability [4]: 26.9%; EOS inhibition (Mus musculus [5]): 75%; Cmax [6]: 528 ng/mL; EOS count (Mus musculus [7]): 4.36 10^5 cells; clearance [8]: 58.8 mL/min/kg; EOS inhibition (Mus musculus [9]): 50%; Vd [10]: 0.303 L/kg; half-life [11]: 6.6 min; Cmax [12]: 101 ng/mL; EOS count (Mus musculus [13]): 2.67 10^5 cells; EOS inhibition (Mus musculus [14]): 28%; EOS count (Mus musculus [15]): 2.16 10^5 cells; EOS count (Mus musculus [16]): 6.26 10^5 cells
O=C(O)CN(CC(=O)N[C@@H](Cc1ccc(OCc2c(Cl)cccc2Cl)cc1)C(=O)O)S(=O)(=O)c1cccs1 | 0.8 | 10 | 
O=C(O)CC[C@H](NS(=O)(=O)c1ccc2ccccc2c1)C(=O)N[C@@H](Cc1ccc(OCc2c(Cl)cccc2Cl)cc1)C(=O)O | 2 |  | 

Reference: ChEMBL document CHEMBL1146634, “Sulphonamide-based small molecule VLA-4 antagonists” (Bioorg Med Chem Lett, 2003)
